For one experiment, the species on record is Cavia porcellus. In words: Inhibition of electrically stimulated contractions of the isolated guinea pig badder. Type of experiment: functional.
Sequence of Sigma non-opioid intracellular receptor 1 (Homo sapiens) (Q99720 whole entry): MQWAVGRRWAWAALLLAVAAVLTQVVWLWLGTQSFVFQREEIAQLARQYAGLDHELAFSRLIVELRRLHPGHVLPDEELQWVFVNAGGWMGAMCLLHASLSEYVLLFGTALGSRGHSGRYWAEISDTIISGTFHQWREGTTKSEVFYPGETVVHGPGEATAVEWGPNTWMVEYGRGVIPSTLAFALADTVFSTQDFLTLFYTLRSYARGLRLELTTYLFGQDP
Take `COc1cccc2c1CCC[C@H]2CCCN1CCN(C2CCCCC2)CC1`: it took 1750 nM to reach a half-maximal effect (EC50).
For `c1ccc2c(CCCCCN3CCN(C4CCCCC4)CC3)cccc2c1`, the 50% effective concentration (EC50) was found to be 2950 nM.

The target in another experiment is Sigma non-opioid intracellular receptor 1 (Homo sapiens) (UniProt Q99720). In words: Binding affinity ratio of sigma 2 receptor to that of sigma 1 receptor. The method in brief:
(§1)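 Sigma-1 binding used guinea pig brain membranes without cerebellum with (+)-[3H]pentazocine. […] IC50 came from 6–9 drug concentrations in two or three experiments with duplicate samples, then converted to apparent Ki. Ratios are computed from these Ki values.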
Regarding `c1ccc2c(c1)CCCC2CCCCCN1CCN(C2CCCCC2)CC1` (stereo unspecified), the Ratio turned out to be 5.4.
Same read-out and setting: next, `c1ccc2c(c1)CCCC2CCCN1CCN(C2CCCCC2)CC1` (stereo unspecified): 1.1; `c1ccc2c(CCCCN3CCN(C4CCCCC4)CC3)cccc2c1`: 139; `Oc1ccc2c(c1)CCCC2CCCN1CCN(C2CCCCC2)CC1` (stereo unspecified): 1.6.
The same measure, in the same setting: next, `COc1ccc2c(c1)CCCC2CCCN1CCN(C2CCCCC2)CC1` (stereo unspecified): 15.

A further experiment shares this target. In words: Binding affinity ratio of sigma 1 receptor to that of sigma 2 receptor. An outline of the steps: as §1
Consider `c1ccc(CCN2CCCCC2)cc1`, for which the Ratio came out at 1.6.
On the same count and under the same terms, the value for `c1ccc2c(CCCCCN3CCN(C4CCCCC4)CC3)cccc2c1` was 4.2.

The species entered for a further experiment is Cavia porcellus. In words: Inhibition of electrically stimulated contractions of the isolated guinea pig badder at 30 uM. Type of experiment: functional.
`c1ccc(CCN2CCCCC2)cc1`: testing at 30 µM gave an inhibition of 41%.

Another experiment addresses T1, Serotonin 3 (5-HT3) receptor (Rattus norvegicus, UniProt P35563+Q9JJ16).
T1 sequence (P35563 whole entry): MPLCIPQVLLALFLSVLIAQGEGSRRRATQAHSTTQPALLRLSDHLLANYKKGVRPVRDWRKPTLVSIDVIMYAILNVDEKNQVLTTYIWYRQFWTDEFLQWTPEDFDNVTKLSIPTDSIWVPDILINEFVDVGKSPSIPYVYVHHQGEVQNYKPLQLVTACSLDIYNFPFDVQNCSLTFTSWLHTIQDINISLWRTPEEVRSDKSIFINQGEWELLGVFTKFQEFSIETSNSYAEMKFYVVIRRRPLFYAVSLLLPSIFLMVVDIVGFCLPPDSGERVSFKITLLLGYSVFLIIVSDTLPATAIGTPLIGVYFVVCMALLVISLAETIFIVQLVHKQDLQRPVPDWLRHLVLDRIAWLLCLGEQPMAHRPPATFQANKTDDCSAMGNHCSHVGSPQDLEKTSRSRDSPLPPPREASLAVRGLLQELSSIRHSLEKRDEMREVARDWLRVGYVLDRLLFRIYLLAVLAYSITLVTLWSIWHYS
T1 sequence (Q9JJ16 whole entry): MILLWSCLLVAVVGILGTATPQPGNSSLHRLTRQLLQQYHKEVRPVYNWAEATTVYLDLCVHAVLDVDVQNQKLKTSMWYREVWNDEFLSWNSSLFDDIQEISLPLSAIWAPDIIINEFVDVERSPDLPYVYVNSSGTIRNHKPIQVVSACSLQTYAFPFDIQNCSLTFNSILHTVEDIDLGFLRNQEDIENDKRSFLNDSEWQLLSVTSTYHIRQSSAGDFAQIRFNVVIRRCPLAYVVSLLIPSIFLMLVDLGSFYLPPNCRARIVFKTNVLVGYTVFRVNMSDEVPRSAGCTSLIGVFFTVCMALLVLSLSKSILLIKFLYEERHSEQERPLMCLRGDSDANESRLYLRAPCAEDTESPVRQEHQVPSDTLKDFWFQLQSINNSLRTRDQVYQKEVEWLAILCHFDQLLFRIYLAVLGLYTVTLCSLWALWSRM
In words: In vitro binding affinity at serotonin 5-hydroxytryptamine 3 receptor in rat cortex by [3H]granisetron displacement. An outline of the steps: (§2)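 Competition binding was run with radioligand displacement: [3H]spiroperidol for D2-like, [3H]prazosin for α1 and [3H]granisetron for 5-HT3. D2 values are the mean of three independent experiments.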
As for `c1ccc(CCN2CCCCC2)cc1`, the Ki was greater than 700 nM.
`c1ccc2c(c1)CCCC2CCCCN1CCN(C2CCCCC2)CC1` (stereo unspecified) yielded a Ki greater than 700 nM.
`COc1cccc2c(CCCN3CCN(C4CCCCC4)CC3)cccc12`: the inhibition constant Ki is greater than 700 nM.
Same read-out and setting: next, `c1ccc2c(c1)CCCC2CCCCCN1CCN(C2CCCCC2)CC1` (stereo unspecified): greater than 700 nM.
`c1ccc2c(c1)CCCC2CCCN1CCN(C2CCCCC2)CC1` (stereo unspecified) showed a Ki greater than 700 nM.
The same measure, in the same setting: next, `Oc1cccc2c1CCCC2CCCN1CCN(C2CCCCC2)CC1` (stereo unspecified): greater than 700 nM; `c1ccc2c(CCCCN3CCN(C4CCCCC4)CC3)cccc2c1`: greater than 700 nM; `Oc1ccc2c(c1)CCCC2CCCN1CCN(C2CCCCC2)CC1` (stereo unspecified): greater than 700 nM.
For the compound `COc1cccc2c1CCC[C@H]2CCCN1CCN(C2CCCCC2)CC1`, the Ki is greater than 700 nM.
`COc1ccc2c(c1)CCCC2CCCN1CCN(C2CCCCC2)CC1` (stereo unspecified) showed a Ki greater than 700 nM.

Another experiment has as its target Sigma 2 receptor. Kind of experiment: In vitro binding affinity at opioid sigma-2 receptor in rat liver membranes by [3H]-DTG displacement in the presence of 1 uM (+)-pentazocine. Type of experiment: cell membranes, Membrane.
In the case of `c1ccc(CCN2CCCCC2)cc1`, the Ki was 194 nM.
Regarding `c1ccc2c(c1)CCCC2CCCCN1CCN(C2CCCCC2)CC1` (stereo unspecified), the Ki was determined as 14.6 nM.
`COc1cccc2c(CCCN3CCN(C4CCCCC4)CC3)cccc12`: the Ki was found to be 9.24 nM.
As to `c1ccc2c(c1)CCCC2CCCCCN1CCN(C2CCCCC2)CC1` (stereo unspecified), the Ki is 7.85 nM.
On to `c1ccc2c(c1)CCCC2CCCN1CCN(C2CCCCC2)CC1` (stereo unspecified), for which the Ki amounted to 0.68 nM.
Regarding `Oc1cccc2c1CCCC2CCCN1CCN(C2CCCCC2)CC1` (stereo unspecified), the inhibition constant (Ki) came out at 2.66 nM.
On to `c1ccc2c(CCCCN3CCN(C4CCCCC4)CC3)cccc2c1`, for which the Ki came to 30.5 nM.
Consider `Oc1ccc2c(c1)CCCC2CCCN1CCN(C2CCCCC2)CC1` (stereo unspecified), for which the Ki amounted to 1.12 nM.
In the case of `COc1cccc2c1CCC[C@H]2CCCN1CCN(C2CCCCC2)CC1`, the Ki was 8.65 nM.
Turning to `COc1ccc2c(c1)CCCC2CCCN1CCN(C2CCCCC2)CC1` (stereo unspecified), the inhibitory constant (Ki) was found to be 5.42 nM.
On to `c1ccc2c(CCCCCN3CCN(C4CCCCC4)CC3)cccc2c1`, for which the Ki is 0.57 nM.

For another experiment, the target named is T2, Adrenergic receptor alpha-1 (Rattus norvegicus, UniProt P15823+P23944+P43140).
T2 sequence (P15823 whole entry): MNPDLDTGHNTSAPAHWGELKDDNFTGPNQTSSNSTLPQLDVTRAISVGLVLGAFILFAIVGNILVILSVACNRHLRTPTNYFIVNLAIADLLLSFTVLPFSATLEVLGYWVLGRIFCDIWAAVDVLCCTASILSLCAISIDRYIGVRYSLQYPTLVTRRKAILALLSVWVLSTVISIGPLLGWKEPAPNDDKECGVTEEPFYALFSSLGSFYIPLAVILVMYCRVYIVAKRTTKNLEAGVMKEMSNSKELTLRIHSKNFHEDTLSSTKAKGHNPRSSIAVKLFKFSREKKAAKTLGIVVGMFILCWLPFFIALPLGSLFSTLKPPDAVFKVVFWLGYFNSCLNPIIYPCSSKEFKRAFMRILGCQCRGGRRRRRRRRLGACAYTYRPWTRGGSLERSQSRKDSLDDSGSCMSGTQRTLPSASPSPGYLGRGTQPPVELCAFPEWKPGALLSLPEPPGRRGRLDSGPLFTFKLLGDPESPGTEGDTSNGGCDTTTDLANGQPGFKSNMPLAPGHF
T2 sequence (P23944 whole entry): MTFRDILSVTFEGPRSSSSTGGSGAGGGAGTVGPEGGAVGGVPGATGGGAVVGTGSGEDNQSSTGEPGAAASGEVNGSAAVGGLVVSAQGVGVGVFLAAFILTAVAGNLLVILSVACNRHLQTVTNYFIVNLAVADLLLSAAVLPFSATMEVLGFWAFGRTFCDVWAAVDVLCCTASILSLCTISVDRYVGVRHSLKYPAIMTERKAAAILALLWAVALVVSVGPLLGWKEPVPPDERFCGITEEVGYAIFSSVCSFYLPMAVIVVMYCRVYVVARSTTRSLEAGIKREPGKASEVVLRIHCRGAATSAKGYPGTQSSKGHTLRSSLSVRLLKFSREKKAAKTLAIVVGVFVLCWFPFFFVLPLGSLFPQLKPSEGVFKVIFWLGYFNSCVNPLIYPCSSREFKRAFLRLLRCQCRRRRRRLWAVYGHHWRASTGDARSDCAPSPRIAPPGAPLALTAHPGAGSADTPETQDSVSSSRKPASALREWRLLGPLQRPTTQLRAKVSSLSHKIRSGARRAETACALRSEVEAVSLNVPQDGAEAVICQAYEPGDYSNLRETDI
T2 sequence (P43140 whole entry): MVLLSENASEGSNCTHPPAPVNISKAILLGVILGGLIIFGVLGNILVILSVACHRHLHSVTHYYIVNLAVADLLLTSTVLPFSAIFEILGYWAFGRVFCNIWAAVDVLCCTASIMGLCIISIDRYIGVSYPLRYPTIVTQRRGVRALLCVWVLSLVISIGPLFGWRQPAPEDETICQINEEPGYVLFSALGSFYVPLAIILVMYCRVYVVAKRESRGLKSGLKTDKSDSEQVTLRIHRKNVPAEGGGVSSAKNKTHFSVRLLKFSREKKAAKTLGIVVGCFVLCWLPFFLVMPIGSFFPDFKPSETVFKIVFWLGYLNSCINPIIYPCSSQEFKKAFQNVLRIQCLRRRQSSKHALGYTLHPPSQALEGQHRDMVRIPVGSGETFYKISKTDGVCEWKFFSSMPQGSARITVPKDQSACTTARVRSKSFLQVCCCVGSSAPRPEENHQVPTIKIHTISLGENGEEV
Kind of experiment: In vitro binding affinity at alpha-1 adrenergic receptor in rat cortex by [3H]prazosin displacement. An outline of the steps: as §2
`c1ccc(CCN2CCCCC2)cc1`: the Ki is given as greater than 7500 nM.
The same measure, in the same setting: next, `c1ccc2c(c1)CCCC2CCCCN1CCN(C2CCCCC2)CC1` (stereo unspecified): greater than 7500 nM.
Compound `COc1cccc2c(CCCN3CCN(C4CCCCC4)CC3)cccc12` returned a Ki greater than 7500 nM.
`c1ccc2c(c1)CCCC2CCCCCN1CCN(C2CCCCC2)CC1` (stereo unspecified) had a Ki greater than 7500 nM.
Compound `c1ccc2c(c1)CCCC2CCCN1CCN(C2CCCCC2)CC1` (stereo unspecified) showed a Ki greater than 7500 nM.
Regarding `Oc1cccc2c1CCCC2CCCN1CCN(C2CCCCC2)CC1` (stereo unspecified), the inhibitory constant (Ki) is greater than 7500 nM.
Regarding `c1ccc2c(CCCCN3CCN(C4CCCCC4)CC3)cccc2c1`, the Ki is given as greater than 7500 nM.
Still for that read-out and setting: the value for `Oc1ccc2c(c1)CCCC2CCCN1CCN(C2CCCCC2)CC1` (stereo unspecified) was greater than 7500 nM; that for `COc1cccc2c1CCC[C@H]2CCCN1CCN(C2CCCCC2)CC1` was greater than 7500 nM.
As for `COc1ccc2c(c1)CCCC2CCCN1CCN(C2CCCCC2)CC1` (stereo unspecified), the Ki is given as greater than 7500 nM.

(Values after ChEMBL document CHEMBL1148440, “4-(tetralin-1-yl)- and 4-(naphthalen-1-yl)alkyl derivatives of 1-cyclohexylpiperazine as sigma receptor ligands with agonist sigma2 activity” (J Med Chem, 2004).)
